Values after ≈ are worked out from the molar mass of the structure shown. *1 amine or outer side, *2 acyl side, *3 side chain or, on linkers, in order; H or OH if unused. Where a SMILES comes first, the peptide text is derived from it. Bridges are numbered along the chain shown (N, C = ends). Roman numbers before positions name the chains, in order. [ ]: non-standard residue; d: D form. Actinocin(1to9) = Cc1c2oc3c(C)ccc(C(=O)[*:2])c3nc-2c(C(=O)[*:1])c(N)c1=O; NMeV = CN[C@H](C(=O)O)C(C)C; Sar = CNCC(=O)O
Key:
[1] = Cytotoxicity against human PLC/PRF/5 cells after 6 days by MTT assay; format: functional; details: PLC-PRF-5, 144 h, read-out: ED50 (the source's name)
In short: (§1)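 Cells kept in DMEM with 10% FBS, 2 mM L-glutamine, penicillin and streptomycin. 1-3 × 10^3 cells/100 µL, attached 6 h, then fresh medium with a concentration series for 6 days at 37 °C in CO2, plus 10 mM HEPES pH 7.3. MTT (1 mg/mL in PBS) added for 4 h, formazan dissolved in DMSO, A550 read.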

HT-3 = assay: Cytotoxicity against human HT-3 cells after 6 days by MTT assay; format: functional; details: for EC50: Homo sapiens, HT-3, 144 h, read-out: ED50 (the source's name); in short: as §1
SiHa = assay: Cytotoxicity against human SiHa cells after 6 days by MTT assay; format: functional; details: for EC50: Homo sapiens, SiHa, 144 h, read-out: ED50 (the source's name); in short: as §1
T-24 = assay: Cytotoxicity against human T24 cells after 6 days by MTT assay; format: functional; details: T-24, 144 h, read-out: ED50 (the source's name); in short: as §1
212 (Mus musculus) = assay: Cytotoxicity against mouse 212 cells after 6 days by MTT assay; details: 144 h, read-out: ED50 (the source's name)
Ca-Ski = assay: Cytotoxicity against human CaSki cells after 6 days by MTT assay; format: functional; details: 144 h, read-out: ED50 (the source's name); in short: as §1

Row | SMILES | EC50 [1] [µg/mL] | EC50 (HT-3) [µg/mL] | EC50 (SiHa) [µg/mL] | EC50 (T-24) [µg/mL] | EC50 (212 (Mus musculus)) [µg/mL] | ED50 (HT-3) [×10⁻⁴ ug/ml] | EC50 (Ca-Ski) [µg/mL] | ED50 (SiHa) [×10⁻⁴ ug/ml]
1 | C=CC(C)(C)c1cc2c(cc1O)OC(c1cc(CC=C(C)C)c(O)c(O)c1CC=C(C)C)CC2 (stereo not given) [KAZINOL Q] | 3.5 (≈ 7.57 µM) | 4.3 (≈ 9.29 µM) | 4.7 (≈ 10.2 µM) | 2.3 (≈ 4.97 µM) | 3.8 (≈ 8.21 µM) |  |  | 
2 | C=CC(C)(C)c1cc(CCCc2cc(O)c3c(c2CC=C(C)C)C=CC(C)(C)O3)c(O)cc1O [KAZINOL K] |  | 8.6 (≈ 18.6 µM) |  |  |  |  |  | 
3 | Cc1c2oc3c(C)ccc(C(=O)N[C@@H]4C(=O)N[C@H](C(C)C)C(=O)N5CCC[C@H]5C(=O)N(C)CC(=O)N(C)[C@@H](C(C)C)C(=O)O[C@@H]4C)c3nc-2c(C(=O)N[C@@H]2C(=O)N[C@H](C(C)C)C(=O)N3CCC[C@H]3C(=O)N(C)CC(=O)N(C)[C@@H](C(C)C)C(=O)O[C@@H]2C)c(N)c1=O [DACTINOMYCIN] (I: T[dV]P[Sar][NMeV] / II: T[dV]P[Sar][NMeV]; ester I:1-I:C, II:1-II:C; linker I:N-II:N via Actinocin(1to9)) | 0.0014 (≈ 0.00112 µM) |  |  | 0.0015 (≈ 0.00119 µM) |  | 5.6 | 0.0019 (≈ 0.00151 µM) | 8.1
4 | C=CC(C)(C)c1cc(CCCc2cc(O)c3c(c2CC=C(C)C)CCC(C)(C)O3)c(O)cc1O [KAZINOL D] | 3.3 (≈ 7.1 µM) | 3.6 (≈ 7.75 µM) |  |  | 7 (≈ 15.1 µM) |  |  | 
5 | Oc1ccc(C2CCc3ccc(O)cc3O2)cc1 (stereo not given) |  | 11.6 (≈ 47.9 µM) | 8.9 (≈ 36.7 µM) |  |  |  | 17.4 (≈ 71.8 µM) | 
6 | C=CC(C)(C)c1cc2c(cc1O)OC(c1cc(O)c3c(c1CC=C(C)C)CC(O)C(C)(C)O3)CC2 (stereo not given) |  | 9.3 (≈ 19.4 µM) | 9.3 (≈ 19.4 µM) |  |  |  | 8.2 (≈ 17.1 µM) | 

— ChEMBL document CHEMBL1158001, “Cytotoxic isoprenylated flavans of Broussonetia kazinoki” (1999)
